Screening data as filed in PubChem.
The list is not random: actives were taken first. Their share in the collection is about 2%.
SENP1 inh: SENP1 (human) catalytic domain inhibition | Q9P0U3 | recombinant SENP1 catalytic domain, CyPet-SUMO1-YPet FRET cleavage | inhibition, % at 10 µM | hit rate 0.21% among 360,000;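 active = inhibition at least 30% at 10 µM, raw YFP signal under a set limit, fluorescence ratio 0.5 to 1.5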;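 also: 0% = enzyme with DMSO and 100% = no enzyme wells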
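Assay system: hSENP1 catalytic domain, recombinant. Amount: SENP1 enzyme, 20 pM final. Schedule: 50 min reaction, RT, dark. Technique: FRET, CFP and YFP emission. Control set: no-enzyme wells low, DMSO-plus-enzyme wells high control.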
Rpn11 inh: blocks the human proteasome subunit Rpn11. hit rate 0.59% among 360,000. AID 588493. inhibition, % at 20 µM. human 26S proteasome, Ub4-pepOG fluorescence polarization; 20S core pre-blocked with epoxomicin;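 active = inhibition at 20 µM, scaled to each plate's controls, above about 33%, limit read from the data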
HNF4A DNA FP: change in binding of human HNF4 alpha to DNA | P41235 | HNF4a-FITC DNA binding, fluorescence polarization, 1 h | activity change, % at 10 µM | hit rate 0.3% among 360,000; in the data active = activity change above about 30%, passing the limit was not always enough
TPT1 inhibitor: C. albicans TPT1 enzyme inhibition; recombinant caTPT1, FP RNA substrate dephosphorylation; inhibition, % at 5 µM; hit rate 0.81% among 300,000;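 active = inhibition above the mean of all tested compounds plus 3 SD, set per screening campaign, cut at about 24% in these data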;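 also: plate controls were DMSO alone for no effect and ferristatin control at 100 nM for full effect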
ATG4B inhibitor: blocks human ATG4B protease cleavage of LC3 substrate | Q9Y4P1 | ATG4B cleavage of LC3-PLA2, NBD-HPC fluorescence, 1 h | inhibition, % at 8.33 µM | hit rate 0.51% among 340,000 | AID 504462; in the data active = inhibition above about 40%
Target sequence (Q9Y4P1 whole entry, looked up): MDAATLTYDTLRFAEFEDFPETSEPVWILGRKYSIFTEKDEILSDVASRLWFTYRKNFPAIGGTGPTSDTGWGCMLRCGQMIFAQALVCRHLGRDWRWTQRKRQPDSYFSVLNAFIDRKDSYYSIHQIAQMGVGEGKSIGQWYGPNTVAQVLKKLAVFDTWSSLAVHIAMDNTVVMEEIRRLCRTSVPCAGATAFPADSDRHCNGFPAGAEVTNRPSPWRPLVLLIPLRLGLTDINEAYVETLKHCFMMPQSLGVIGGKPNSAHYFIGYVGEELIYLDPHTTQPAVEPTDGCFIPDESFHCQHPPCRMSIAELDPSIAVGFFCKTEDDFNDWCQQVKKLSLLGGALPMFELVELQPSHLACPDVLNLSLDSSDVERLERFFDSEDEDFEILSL
CSN deneddyl inh: inhibitors of human CSN-mediated cullin deneddylation; Q92905; inhibition, % at 12.5 µM; hit rate 0.38% among 360,000; Purified CSN, SCF-Nedd8-OG deneddylation, fluorescence polarization;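 active = pattern-corrected inhibition above about 35%, with an unprinted fluorescence ratio check between 0.5 and 1.5, limit read from the data, passing the limit was not always enough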;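 also: 0% = enzyme with substrate and 100% = substrate without enzyme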
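assay system = purified human Csn5 enzyme expressed in HEK293T cells | amount = 0.24 nM enzyme | buffer or medium = Tris/NaCl/DTT buffer, pH 7.5 | reagent = 10 nM SCFSkp2-Nedd8OG | compound = one concentration, 12.5 µM, 0.25% DMSO | times = 90 min reaction at room temperature | signal = FP | read-out basis = % inhibition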
ATG4B confirm: confirmation of human ATG4B inhibitors. shares compounds with ATG4B inhibitor. ATG4B protease fluorescent substrate cleavage assay. inhibition, % at 8.33 µM. hit rate 92% among 320; in the data active = inhibition above about 39%
PLA2 counter: inhibits human PLA2, flagging false ATG4B inhibitors; shares compounds with ATG4B inhibitor; purified PLA2, NBD-C6-HPC fluorescence, 45 min; inhibition, % at 8.33 µM; hit rate 66% among 1,600; AID 588402; in the data active = inhibition above about 50%
Target sequence (P04054 whole entry, looked up): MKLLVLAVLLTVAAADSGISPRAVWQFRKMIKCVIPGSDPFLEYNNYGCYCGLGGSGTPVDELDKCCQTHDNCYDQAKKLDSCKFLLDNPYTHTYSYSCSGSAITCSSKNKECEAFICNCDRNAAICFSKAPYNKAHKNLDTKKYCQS
* = called active by the depositor; / = no result shown; ! = not active in a repeat.

SMILES | SENP1 inh | Rpn11 inh | HNF4A DNA FP | TPT1 inhibitor | ATG4B inhibitor | CSN deneddyl inh | PLA2 counter | others
Cc1nn2c(COc3ccc(NC(=O)c4ccccc4Cl)cc3)nnc2c2ccccc12 | 1.1 | -2.0 | -6.4 | 0.0 | 43.0* | -13.2 | 38.8
Cc1cn(CC(=O)NCc2ccccc2)c(=O)[nH]c1=O | 2.8 | -0.5 | 2.7 | / | -2.4 | 2.2 | /
COc1cccc(C(=O)NNS(=O)(=O)c2ccccc2)c1 | -0.8 | -6.6 | 1.5 | / | / | -1.9 | /
C/C(=N\NC(=O)c1cccc(N/N=C(\C)c2cc(O)ccc2O)c1)c1cc(O)ccc1O | 25.2 | 2.3 | 5.0 | 1.8 | 46.4* | 3.5 | 78.0*
Cc1ccccc1N1CCN(C(=O)NCc2cccc(Cl)c2)CC1 | 2.5 | -0.8 | -0.1 | 4.0 | 61.0* | -0.6 | 72.7*
O=C(COC(=O)c1ccc(S(=O)(=O)N2CCCCC2)cc1)NCc1ccccc1 | 1.5 | -2.0 | -1.2 | / | -2.7 | 8.1 | /
Cc1csc(NC(=O)c2cc3c(C)nn(Cc4ccccc4Cl)c3s2)n1 | -9.9 | 6.0 | 8.5 | 5.3 | 66.1* | -9.3 | 58.0*
Cc1ccc(C)c(N2N=C(C(=O)OCc3nnc(-c4ccccc4Br)o3)CCC2=O)c1 | 0.2 | -0.3 | 4.7 | / | / | 2.0 | /
CCCCCCCCCCCCCCCC[n+]1ccccc1 | 0.2 | 80.8* | 7.8 | / | 59.0*! | 3.8 | 37.6 | ATG4B confirm=39.2*
C[C@H](NC(=O)c1ccco1)C(=O)NC1CCCCCC1 | 1.5 | -3.3 | 3.0 | / | -3.3 | -2.3 | /
Cc1ccc(-c2nnc(Nc3ccc(CC(N)=O)cc3)c3ccccc23)cc1S(=O)(=O)NCC1CCCO1 (stereo not given) | -3.9 | 10.1 | 1.1 | 2.4 | 90.4* | -0.2 | 88.9*
C(=C\c1ccccc1)/CSc1nnc(-c2ccccc2)n1Cc1ccco1 | -5.1 | 2.7 | -1.5 | -0.9 | 66.9* | 1.6 | 66.0*
CN=C1S/C(=C\c2ccc(O)c(OC)c2)C(=O)N1C | -8.1 | 11.9 | 3.0 | 2.2 | -16.0 | 6.8 | /
O=C(NC1CCCCC1)C(c1ccnc2ccccc12)n1c(=O)c(-c2ccco2)nc2ccccc21 (stereo not given) | -49.9 | / | 29.9 | / | / | 15.2 | /
Cc1ccccc1/C(N)=N/OC(=O)N1c2ccccc2Sc2ccccc21 | 1.7 | 4.5 | -3.0 | 3.6 | 54.1* | -3.2 | 60.4*
COc1ccc(N(C)C(=O)Nc2ccc3c(c2)nnn3C)cc1 | 1.4 | 6.3 | 1.2 | -2.9 | -2.5 | 0.0 | /
Cc1ccc2c(c1)nnn2C1CCN(S(=O)(=O)c2ccc(C(=O)N3CC(C)CC(C)C3)cc2)CC1 (stereo not given) | 0.0 | 2.1 | 3.4 | 3.0 | 59.1* | -1.7 | 72.8*
CC1CN(Cc2ccccc2)C(=S)N(c2ccccc2)C1=O (stereo not given) | 2.6 | -0.1 | -2.8 | / | 4.2 | 2.6 | /
CCCOC(=O)c1c(NC(=O)CCCn2nc([N+](=O)[O-])c(Cl)c2C)sc(C(=O)OC)c1C | 0.2 | -11.1 | -2.2 | -0.6 | 62.1* | -0.5 | 57.2*
Cc1ccc(C(=O)CC(=O)c2cc(Cl)ccc2O)cc1 | 5.4 | -3.9 | 2.0 | -2.0 | 46.5* | -1.3 | 47.0 | ATG4B confirm=71.9*
Cc1nc(S/C(=C/c2ccc(-c3ccc(C(=O)O)cc3)o2)C(=O)O)n[nH]1 | -36.2 | 17.2 | 3.0 | 15.7 | -5.8 | 10.0 | /
CC[n+]1c(/C=C/N(C)c2ccccc2)oc2ccc(Cl)cc21 | 1.0 | 1.9 | 9.2 | 6.2 | 6.5 | 1.0 | /
CNC(=O)CSc1nc(N)c2c3c(sc2n1)CCC3 | -1.6 | -2.9 | -0.7 | 4.4 | -1.8 | -1.1 | /
CCc1nc(N2CCN(C(=O)c3ccco3)CC2)c2c3c(sc2n1)CCCC3 | -1.1 | 7.3 | 4.3 | 0.7 | 77.9* | 1.1 | 86.4*
CC1/C(=N/O)CC(c2ccccc2)N(C)C1c1ccccc1 (stereo not given) | 0.7 | -4.9 | 0.2 | -0.2 | 56.8* | 1.5 | 48.2
SMILES | SENP1 inh | Rpn11 inh | HNF4A DNA FP | TPT1 inhibitor | ATG4B inhibitor | CSN deneddyl inh | PLA2 counter | others
COC(=O)c1ccc(Nc2nnc(-c3ccc(C)c(S(=O)(=O)NCC4CCCO4)c3)c3ccccc23)cc1 (stereo not given) | -5.7 | 21.3 | 1.3 | 0.6 | 9.7 | 1.7 | /
CC1(OC(=O)C2CCCC2)C(=O)C=C2C=C(c3ccsc3)OC=C2C1=O (stereo not given) | -6.3 | 28.2 | 8.8 | 10.7 | 21.6 | 34.7 | /
COc1ccc(C(CC(=O)N2CCCCC2)c2c(OC)cc(OC)c3c(-c4ccccc4)cc(=O)oc23)cc1 (stereo not given) | -2.3 | 10.7 | -17.6 | -1.4 | -0.9 | 25.9 | /
CC(C)c1ccccc1NC(=O)COC(=O)c1c2c(nc3ccccc13)CCN(Cc1ccccc1)C2 | -12.0 | 21.7 | -0.2 | -3.7 | 46.4* | -0.3 | 58.1*
O=C(O)c1ccc(NC2=C/C(=N/S(=O)(=O)c3ccccc3)c3ccccc3C2=O)cc1 | 2.2 | -12.7 | 0.0 | / | 43.0* | 30.0 | -9.4 | ATG4B confirm=60.6*
C[C@@H]1CN[C@@H](CCO)/C1=C\c1ccccc1 | -0.6 | -1.1 | -2.9 | / | 0.2 | -2.3 | /
CC(c1ccccc1)n1c(N2CCNCC2)nc2c1c(=O)[nH]c(=O)n2C (stereo not given) | 0.4 | 1.1 | -6.9 | / | -0.9 | 1.0 | /
C#CCOCCOCCOCCNc1nc(N2CCN(C(=O)C([C@@H](C)O)n3cc([C@@H](N)CCCCN)nn3)CC2)nc(N2CCN(C(=O)[C@H](CCC(=O)O)n3cc([C@@H](N)[C@H](C)CC)nn3)CC2)n1 (stereo not given in full) | 1.0 | -13.9 | -1.4 | / | 3.3 | 3.1 | /
S=C(NCc1cccc(Cl)c1)NC1CCCCC1 | 0.7 | -1.4 | -0.1 | 0.4 | 59.2* | -11.6 | 64.0*
N#Cc1ccc(NC(=O)CSc2nc3[nH]c(=O)cc(O)c3s2)cc1 | -8.2 | 8.1 | 0.4 | / | 3.9 | 0.8 | /
CCc1ccc(C(CNC(=O)c2ccc3c(=O)n(-c4ccccc4F)c(=S)[nH]c3c2)N(C)C)cc1 (stereo not given) | -6.3 | 6.8 | -3.6 | -0.3 | 69.8* | 0.8 | 82.8*
CC(C)NC1(C(N)=O)CCN(Cc2ccccc2)CC1 | 3.9 | 4.5 | 3.3 | / | -8.8 | -2.2 | /
S=C(c1cn(CCOc2ccccc2)c2ccccc12)N1CCCC1 | -40.9 | 21.0 | -2.0 | 2.5 | -5.1 | 1.9 | /
CCc1ccccc1N1CCN(S(=O)(=O)c2cc(OC)ccc2OC)CC1 | 2.2 | 1.2 | 1.4 | 2.1 | 57.0* | 8.0 | 51.9*
COc1cccc(CNc2cc(CSc3ccc(Cl)cc3)nc(C)n2)c1 | -1.0 | -3.0 | -0.6 | 0.9 | 54.5* | -0.1 | 63.4*
CCCOC(=O)c1c(NC(=O)CCCn2nc([N+](=O)[O-])cc2C)sc(C(=O)OC)c1C | -0.2 | -6.2 | -1.1 | 1.2 | 33.4 | -1.6 | /
NC(=O)COc1ccccc1/C=C1/SC(=O)N(CC(=O)N2CCc3ccccc3C2)C1=O | -1.3 | 1.4 | 5.8 | -1.6 | 6.2 | -0.2 | /
COc1ccc(/C=C2\SC(=S)N(c3cccnc3)C2=O)cc1 | 0.2 | 3.5 | 0.6 | -2.1 | -6.4 | 0.8 | /
